# Screens as filed in PubChem BioAssay.
# SENP7 inh – SENP7 protease inhibition; Q9BQF6; recombinant SENP7, Z-RLRGG-aminoluciferin luminescence, 40 min; inhibition, % at 5 µM; 330,000 tested, 1.5% active; AID 434973;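 active means inhibition above about 50% at the single test dose, limit read from the data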;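 further: plate controls were DMSO with enzyme for no effect and no enzyme buffer wells for full effect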
# Target sequence (Q9BQF6 706-1050 limits assumed): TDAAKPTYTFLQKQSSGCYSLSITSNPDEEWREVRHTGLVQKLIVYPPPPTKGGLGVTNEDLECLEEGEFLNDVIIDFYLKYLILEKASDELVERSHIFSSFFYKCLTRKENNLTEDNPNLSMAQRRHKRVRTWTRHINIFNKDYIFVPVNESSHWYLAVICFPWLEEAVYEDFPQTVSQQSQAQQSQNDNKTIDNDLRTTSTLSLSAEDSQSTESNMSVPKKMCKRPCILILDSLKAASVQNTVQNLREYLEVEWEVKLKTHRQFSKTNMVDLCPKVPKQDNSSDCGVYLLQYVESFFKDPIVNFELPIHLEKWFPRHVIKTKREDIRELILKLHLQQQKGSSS
# SENP6 inh – blocks the human protease SENP6 | inhibition, % at 10 µM | Q9GZR1 | 330,000 tested, 1.8% active | Recombinant SENP6 catalytic domain, aminoluciferin luminescence | AID 2599;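 active means inhibition above about 50% at the single tested dose, limit read from the data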;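 further: plate controls were DMSO wells with enzyme for no effect and DMSO wells lacking enzyme for full effect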
# SENP1 inh – SENP1 (human) catalytic domain inhibition; 360,000 tested, 0.21% active; recombinant SENP1 catalytic domain, CyPet-SUMO1-YPet FRET cleavage; Q9P0U3; inhibition, % at 10 µM; AID 624204;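 active means inhibition at least 30% at 10 µM, raw YFP signal under a set limit, fluorescence ratio 0.5 to 1.5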;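 further: 0% = enzyme with DMSO and 100% = no enzyme wells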
#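 Material – human SENP1 catalytic domain · Input – SENP1 enzyme, 20 pM final · Compound dosing – single concentration of 10 µM compound, 0.5% DMSO final · Timing – enzyme reaction for 50 min at room temperature, dark · Measured by – FRET fluorescence in CFP and YFP emission channels · Control set – no-enzyme wells low, DMSO-plus-enzyme wells high control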
# UCH37 inh – blocks the human deubiquitinase UCH37; Q9Y5K5; purified proteasome/UCH37, Ub-AMC cleavage fluorescence; inhibition, % (no concentration beside the values); 330,000 tested, 0.33% active; AID 588478;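 active means mean inhibition over replicate wells above about 20%, limit read from the data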;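 further: 0% = compound-free wells with enzyme and 100% = wells lacking proteasome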
#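 Material: Human UCH37 enzyme supplied as purified proteasome complex | Schedule: 30 min preincubation with enzyme, 25 min cleavage at room temperature | Detection: AMC fluorescence 355/460 nm | Measure: % inhibition of Ub-AMC cleavage fluorescence | Controls: Wells without proteasome as full block, compound-free enzyme plus substrate as uninhibited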
# SENP8 block-1 – inhibitors of human SENP8 protease. Q96LD8. recombinant SENP8, Nedd8 substrate fluorescence. inhibition, % at 20 µM. 360,000 tested, 0.64% active; in the data active means inhibition mostly above about 40%, no sharp cut-off; inactive means mostly below about 27%
# SENP8 block-2 – blocks the human protease SENP8; Q96LD8; purified SENP8, Z-RLRGG-aminoluciferin cleavage, luminescence; inhibition, % at 10 µM; 330,000 tested, 1.2% active; in the data active means inhibition above about 50%
# SENP8 conf – confirmation of human SENP8 protease inhibitors; Recombinant SENP8, Z-RLRGG-aminoluciferin luminescence, 60 min; 6,200 tested, 40% active; inhibition, % at 12.5 µM; shares compounds with SENP7 inh;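 active means mean inhibition across replicates above about 50%, limit read from the data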
# SENP6 confirm – human SENP6 inhibition, confirmed | shares compounds with SENP7 inh | recombinant SENP6, Z-RLRGG-aminoluciferin luminescence | inhibition, % at 12.5 µM | 6,200 tested, 58% active | AID 488915
# SENP7 confirm – human SENP7 inhibition, confirmed | shares compounds with SENP7 inh | recombinant SENP7, Z-RLRGG-aminoluciferin luminescence, 40 min | inhibition, % at 12.5 µM | 6,200 tested, 69% active
# Casp3 select – inhibits human caspase-3 in SENP selectivity test; purified caspase-3, Z-DEVD-aminoluciferin luminescence, 60 min; inhibition, % at 12.5 µM; 6,200 tested, 60% active; shares compounds with SENP7 inh;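 active means mean inhibition above about 50%, limit read from the data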;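 further: plate controls were enzyme with DMSO for no effect and wells without caspase-3 for full effect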
# Target sequence (P42574 28-227 limits assumed): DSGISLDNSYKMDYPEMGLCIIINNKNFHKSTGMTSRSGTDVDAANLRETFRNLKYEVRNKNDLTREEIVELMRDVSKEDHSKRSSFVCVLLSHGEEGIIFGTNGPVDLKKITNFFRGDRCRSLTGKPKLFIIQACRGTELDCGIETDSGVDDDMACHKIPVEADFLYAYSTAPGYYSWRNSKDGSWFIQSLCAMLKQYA
# Luc interf – luminescence interference (SENP counter-screen) | shares compounds with SENP7 inh | Pre-incubated SENP8/Z-RLRGG-aminoluciferin, luciferase luminescence interference | inhibition, % at 12.5 µM | 6,200 tested, 39% active | AID 488919;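 active means mean inhibition above about 50% when retested at one dose, limit read from the data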;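 further: plate controls were DMSO wells with completed reaction for no effect and substrate without enzyme for full effect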
# The depositor's hits bear a star; · = not tested or not shown. Most compounds without a hit are left out; they make up all but 2.6% or so of the library.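 How the source made its calls, unless noted: active means mean inhibition above about 50% in the one-dose retest (limit read from the data); inactive means the rest.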
SMILES,SENP7 inh,SENP6 inh,SENP1 inh,UCH37 inh,SENP8 block-1,SENP8 block-2,SENP8 conf,SENP6 confirm,SENP7 confirm,Casp3 select,Luc interf
O=C(CCCN1C(=O)/C(=C\c2ccccc2)SC1=S)Nc1ccc(C(=O)O)cc1,22.8,82.1*,3.2,10.1,10.0,65.8*,9.5,5.5,12.3,5.3,13.1
O=C(Nc1ccccc1C(=O)O)c1ccc(NC(=O)C2CCCO2)cc1 (centres undefined),25.6,47.1,0.4,5.0,0.6,24.8,·,·,·,·,·
Cc1ccc(NC(=O)c2sccc2C)nc1,98.6*,99.1*,0.0,4.4,7.1,92.4*,94.0*,95.3*,101.7*,97.9*,91.7*
Cc1cc(N)n(-c2nc3ccccc3s2)n1,93.5*,86.9*,-0.6,-3.7,8.8,86.3*,91.6*,92.8*,100.1*,92.9*,40.2
COc1ccc(NC(=O)c2scc(S(=O)(=O)C(C)C)c2N)cc1,86.3*,66.0*,-0.9,3.8,0.0,58.7*,68.4*,66.1*,88.8*,82.4*,67.6*
N#C/C(=C\c1cccs1)C(=O)Nc1ccccn1,63.6*,59.4*,-69.3,1.5,18.2,24.3,40.4,49.7,83.2*,71.1*,21.6
C/C(C=NNC(=O)c1nnn(-c2nonc2N)c1CN1CCC(C)CC1)=C/c1ccccc1,·,·,·,8.0,·,·,·,·,·,·,·
CCCOc1cccc(C=NNC(=O)c2csc(C)c2C)c1,·,·,·,-0.4,·,·,·,·,·,·,·
COc1ccc(CCn2c(N)c(C(=O)NCc3ccco3)c3nc4ccccc4nc32)cc1OC,35.5,70.4*,-52.9,-66.9,-315.2,37.8,15.0,10.5,2.4,-1.0,-0.8
CCc1n[nH]c2c1C(=NO)CCC2,·,·,·,-0.9,·,·,·,·,·,·,·
COc1ccc(C(=O)/C=C/c2cccs2)c(OC(=O)c2cccc([N+](=O)[O-])c2)c1,38.9,78.7*,3.2,4.9,29.4,67.4*,30.6,39.1,18.6,44.2,1.7
Cc1ccc(C)c(NC(=O)c2cc3ccccn3n2)c1,33.3,56.1*,3.1,-3.0,3.9,27.3,35.4,36.4,73.6*,71.8*,59.5*
Cc1ccc(C(=O)NN=Cc2ccoc2)cc1C,·,·,·,5.1,·,·,·,·,·,·,·
CCN(CC)c1ccc(/C=N/NC(=O)c2ccco2)c(O)c1,63.2*,58.8*,-32.7,·,-450.0,29.9,37.2,59.4*,86.3*,60.0*,64.6*
CCCCn1c(N=Cc2c[nH]c3ccccc23)nc2ccccc21,·,·,·,6.8,·,·,·,·,·,·,·
O=C(c1cccs1)N1CCCc2ccccc21,2.0,-12.6,1.3,1.7,9.4,-4.2,·,·,·,·,·
CCCN=Cc1c(CCC)[nH]n(-c2nc3ccccc3s2)c1=O,-0.1,4.5,2.0,2.5,7.6,3.1,·,·,·,·,·
O=C(Nc1ccccc1C(F)(F)F)c1cc2ccccc2o1,68.3*,73.5*,0.3,3.4,16.7,66.5*,60.5*,70.6*,91.6*,73.6*,67.3*
CCOc1ccccc1C=NNC(=O)c1cccc(Cl)c1,·,·,·,6.4,·,·,·,·,·,·,·
CC(C)(C)/C(O)=C/c1nc2ccccc2[nH]c1=O,-4.4,-7.3,-69.4,-1.3,-14.5,3.9,·,·,·,·,·
COc1ccc(Nc2ccc3c(c2)=NC2(CCCCC2)[N+]=3[O-])cc1,37.6,82.3*,15.2,19.0,81.0*,36.0,38.2,64.2*,31.2,7.4,2.3
Fc1ccc(NC(=S)Nc2cccc3cnccc23)cc1,76.7*,97.8*,-2.1,1.1,-100.0,88.9*,-0.7,17.3,2.3,-1.7,-2.8
COc1ccc(-c2nnc(-c3ccc(OCC(C)C)cc3)o2)cc1,5.2,6.7,1.2,-7.6,-253.2,2.9,·,·,·,·,·
